Measured values published in ChEMBL document CHEMBL1128580, “Synthesis and antibacterial activity of some novel 1-substituted 1,4-dihydro-4-oxo-7-pyridinyl-3-quinolinecarboxylic acids. Potent antistaphylococcal agents” (1995).
Values after ≈ are worked out from the molar mass of the structure shown.

Tests used:
Format in all cases: functional
[1] = tested on: Bacteroides fragilis; assay: Minimum Inhibitory concentration measured against Bacteroides fragilis ATCC 25285
Summary of the method: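 Anaerobic broth microdilution. Grown in brain heart infusion broth with 5 µg/mL hemin and 0.5 µg/mL vitamin K for 48 h at 37 °C under 5% CO₂, 10% H₂, 85% N₂. Adjusted to absorbance 0.1 at 650 nm and diluted 1:10. Final 10⁵ cells/mL; plates incubated anaerobically for 48 h at 37 °C.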

[2] = tested on: Escherichia coli; assay: Minimum Inhibitory concentration measured against Escherichia coli ATCC 1-25922
Summary of the method: (§1)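 Broth microdilution on cultures kept as frozen stock, grown in Mueller Hinton II medium for 18–24 h at 37 °C. Suspension adjusted to absorbance 0.1 at 650 nm and diluted 1:10 in medium to give the inoculum. Final density 10⁵ cells/mL; plates incubated 24 h at 37 °C.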

[3] = tested on: Pseudomonas aeruginosa; assay: Minimum Inhibitory concentration measured against Pseudomonas aeruginosa ATCC 27853; summary of the method: as §1
[4] = tested on: Staphylococcus aureus; assay: Minimum Inhibitory concentration measured against Staphylococcus aureus ATCC 29213; summary of the method: as §1
[5] = tested on: Streptococcus pyogenes; assay: Minimum Inhibitory concentration measured against Streptococcus pyogenes ATCC 6301
Summary of the method: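 ATCC 6301 was grown in brain heart infusion broth with 10% heat-inactivated horse serum for 18–24 h at 37 °C. Suspension brought to absorbance 0.1 at 650 nm, then diluted 1:10 in the same medium. Broth microdilution at a final 10⁵ cells/mL, incubated 24 h at 37 °C.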

[6] = tested on: Enterococcus faecalis; assay: Minimum Inhibitory concentration measured against Streptococcus faecalis ATCC 29212; summary of the method: as §1

| Structure (SMILES) | MIC [1] | MIC [2] | MIC [3] | MIC [4] | MIC [5] | MIC [6] |
| --- | --- | --- | --- | --- | --- | --- |
| Cc1cc(-c2ccc3c(=O)c(C(=O)O)cn(C4CC4)c3c2)cc(C)n1 | > 4 µg/mL | 0.25 µg/mL (≈ 0.748 µM) | > 4 µg/mL | 0.06 µg/mL (≈ 0.179 µM) | 0.5 µg/mL (≈ 1.5 µM) | 0.5 µg/mL (≈ 1.5 µM) |
| CCc1cc(-c2cc3c(cc2F)c(=O)c(C(=O)O)cn3C2CC2)ccn1 | 1 µg/mL (≈ 2.84 µM) | 0.125 µg/mL (≈ 0.355 µM) | 4 µg/mL (≈ 11.4 µM) | 0.03 µg/mL (≈ 0.0851 µM) | 0.25 µg/mL (≈ 0.709 µM) | 0.25 µg/mL (≈ 0.709 µM) |
| O=C(O)c1cn(C2CC2)c2cc(-c3ccncc3)c(F)cc2c1=O | 1 µg/mL (≈ 3.08 µM) | 0.03 µg/mL (≈ 0.0925 µM) | 2 µg/mL (≈ 6.17 µM) | 0.06 µg/mL (≈ 0.185 µM) | 0.25 µg/mL (≈ 0.771 µM) | 0.5 µg/mL (≈ 1.54 µM) |
| CCn1cc(C(=O)O)c(=O)c2cc(F)c(-c3ccncc3)cc21 | 16 µg/mL (≈ 51.2 µM) | 0.125 µg/mL (≈ 0.4 µM) | 2 µg/mL (≈ 6.4 µM) | 0.25 µg/mL (≈ 0.801 µM) | 2 µg/mL (≈ 6.4 µM) | 1 µg/mL (≈ 3.2 µM) |
| Cc1cc(-c2cc3c(cc2F)c(=O)c(C(=O)O)cn3C2CC2)cc(CN(C)C)n1 | 2 µg/mL (≈ 5.06 µM) | 0.06 µg/mL (≈ 0.152 µM) | 8 µg/mL (≈ 20.2 µM) | 0.06 µg/mL (≈ 0.152 µM) | 0.5 µg/mL (≈ 1.26 µM) | 0.5 µg/mL (≈ 1.26 µM) |
| Cc1cc(-c2cc3c(cc2F)c(=O)c(C(=O)O)cn3C(C)(C)C)cc(C)n1 | 1 µg/mL (≈ 2.71 µM) | 0.25 µg/mL (≈ 0.679 µM) | > 4 µg/mL | 0.03 µg/mL (≈ 0.0814 µM) | 0.125 µg/mL (≈ 0.339 µM) | 0.25 µg/mL (≈ 0.679 µM) |
| Cc1cc(-c2cc3c(cc2F)c(=O)c(C(=O)O)cn3C2CC2)cc(C)n1 | 0.5 µg/mL (≈ 1.42 µM) | 0.03 µg/mL (≈ 0.0851 µM) | 2 µg/mL (≈ 5.68 µM) | 0.008 µg/mL (≈ 0.0227 µM) | 0.03 µg/mL (≈ 0.0851 µM) | 0.06 µg/mL (≈ 0.17 µM) |
| Cc1cc(-c2cc3c(cc2F)c(=O)c(C(=O)O)cn3C2CC2)ccn1 | 0.5 µg/mL (≈ 1.48 µM) | 0.03 µg/mL (≈ 0.0887 µM) | 2 µg/mL (≈ 5.91 µM) | 0.016 µg/mL (≈ 0.0473 µM) | 0.06 µg/mL (≈ 0.177 µM) | 0.06 µg/mL (≈ 0.177 µM) |
| COCc1cc(-c2cc3c(cc2F)c(=O)c(C(=O)O)cn3C2CC2)cc(C)n1 | 1 µg/mL (≈ 2.62 µM) | 0.25 µg/mL (≈ 0.654 µM) | 8 µg/mL (≈ 20.9 µM) | 0.03 µg/mL (≈ 0.0785 µM) | 0.125 µg/mL (≈ 0.327 µM) | 0.125 µg/mL (≈ 0.327 µM) |
| Cc1cc(-c2nc3c(cc2F)c(=O)c(C(=O)O)cn3C2CC2)cc(C)n1 | 2 µg/mL (≈ 5.66 µM) | 0.125 µg/mL (≈ 0.354 µM) | 8 µg/mL (≈ 22.6 µM) | 0.03 µg/mL (≈ 0.0849 µM) | 0.25 µg/mL (≈ 0.708 µM) | 0.125 µg/mL (≈ 0.354 µM) |
| O=C(O)c1cn(C2CC2)c2cc(-c3cccnc3)c(F)cc2c1=O | 0.5 µg/mL (≈ 1.54 µM) | 0.008 µg/mL (≈ 0.0247 µM) | 1 µg/mL (≈ 3.08 µM) | 0.016 µg/mL (≈ 0.0493 µM) | 0.125 µg/mL (≈ 0.385 µM) | 0.25 µg/mL (≈ 0.771 µM) |
| CNCc1cc(-c2cc3c(cc2F)c(=O)c(C(=O)O)cn3C2CC2)cc(C)n1 | 2 µg/mL (≈ 5.24 µM) | 0.016 µg/mL (≈ 0.0419 µM) | 1 µg/mL (≈ 2.62 µM) | 0.125 µg/mL (≈ 0.328 µM) | 0.25 µg/mL (≈ 0.655 µM) | 0.2 µg/mL (≈ 0.524 µM) |
| CNn1cc(C(=O)O)c(=O)c2cc(F)c(-c3cc(C)nc(C)c3)cc21 | > 4 µg/mL | 0.25 µg/mL (≈ 0.732 µM) | > 4 µg/mL | 0.06 µg/mL (≈ 0.176 µM) | 1 µg/mL (≈ 2.93 µM) | 0.5 µg/mL (≈ 1.46 µM) |
| Cc1cc(-c2ccc3c(=O)c(C(=O)O)cn(C4CC4)c3c2F)cc(C)n1 |  | 0.06 µg/mL (≈ 0.17 µM) |  | 0.008 µg/mL (≈ 0.0227 µM) |  |  |
| Cc1cc(-c2c(F)c(F)c3c(=O)c(C(=O)O)cn(C4CC4)c3c2F)cc(C)n1 | 0.5 µg/mL (≈ 1.29 µM) | 0.13 µg/mL (≈ 0.335 µM) | 8 µg/mL (≈ 20.6 µM) | 0.008 µg/mL (≈ 0.0206 µM) | 0.03 µg/mL (≈ 0.0773 µM) | 0.06 µg/mL (≈ 0.155 µM) |
| CCn1cc(C(=O)O)c(=O)c2cc(F)c(-c3cc(C)nc(C)c3)cc21 | 2 µg/mL (≈ 5.88 µM) | 0.06 µg/mL (≈ 0.176 µM) | 4 µg/mL (≈ 11.8 µM) | 0.03 µg/mL (≈ 0.0881 µM) | 0.25 µg/mL (≈ 0.735 µM) | 0.25 µg/mL (≈ 0.735 µM) |
| Cc1ccc(-c2cc3c(cc2F)c(=O)c(C(=O)O)cn3C2CC2)c(C)n1 | 4 µg/mL (≈ 11.4 µM) | 0.5 µg/mL (≈ 1.42 µM) | > 16 µg/mL | 1 µg/mL (≈ 2.84 µM) | 8 µg/mL (≈ 22.7 µM) | 4 µg/mL (≈ 11.4 µM) |
| Cc1cc(-c2cc3c(cc2F)c(=O)c(C(=O)O)cn3C2CC2)c(C)c(C)n1 | 4 µg/mL (≈ 10.9 µM) | 0.125 µg/mL (≈ 0.341 µM) | 8 µg/mL (≈ 21.8 µM) | 0.06 µg/mL (≈ 0.164 µM) | 0.25 µg/mL (≈ 0.682 µM) | 0.5 µg/mL (≈ 1.36 µM) |
| Cc1cc(-c2cc3c(cc2F)c(=O)c(C(=O)O)cn3C2CC2)cc(CO)n1 | 1 µg/mL (≈ 2.71 µM) | 0.06 µg/mL (≈ 0.163 µM) | 4 µg/mL (≈ 10.9 µM) | 0.03 µg/mL (≈ 0.0814 µM) | 0.06 µg/mL (≈ 0.163 µM) | 0.125 µg/mL (≈ 0.339 µM) |
| Cc1ccc(-c2cc3c(cc2F)c(=O)c(C(=O)O)cn3C2CC2)cn1 | 0.25 µg/mL (≈ 0.739 µM) | 0.03 µg/mL (≈ 0.0887 µM) | 2 µg/mL (≈ 5.91 µM) | 0.03 µg/mL (≈ 0.0887 µM) | 0.25 µg/mL (≈ 0.739 µM) | 0.25 µg/mL (≈ 0.739 µM) |
| Cc1cc(-c2cc3c(cc2F)c(=O)c(C(=O)O)cn3-c2ccc(F)cc2)cc(C)n1 | 1 µg/mL (≈ 2.46 µM) | 0.125 µg/mL (≈ 0.308 µM) | 4 µg/mL (≈ 9.84 µM) | 0.125 µg/mL (≈ 0.308 µM) | 1 µg/mL (≈ 2.46 µM) | 1 µg/mL (≈ 2.46 µM) |
| CCNCc1cc(-c2cc3c(cc2F)c(=O)c(C(=O)O)cn3C2CC2)cc(C)n1 | 8 µg/mL (≈ 20.2 µM) | 0.06 µg/mL (≈ 0.152 µM) | 8 µg/mL (≈ 20.2 µM) | 0.5 µg/mL (≈ 1.26 µM) | 0.5 µg/mL (≈ 1.26 µM) | 2 µg/mL (≈ 5.06 µM) |
| Cc1cncc(-c2cc3c(cc2F)c(=O)c(C(=O)O)cn3C2CC2)c1 | 0.25 µg/mL (≈ 0.739 µM) | 0.06 µg/mL (≈ 0.177 µM) | 2 µg/mL (≈ 5.91 µM) | 0.016 µg/mL (≈ 0.0473 µM) | 0.06 µg/mL (≈ 0.177 µM) | 0.125 µg/mL (≈ 0.369 µM) |
| O=C(O)c1cn(C2CC2)c2cc(N3CCNCC3)c(F)cc2c1=O [CIPROFLOXACIN] | 2 µg/mL (≈ 6.04 µM) |  |  | 0.25 µg/mL (≈ 0.754 µM) | 0.25 µg/mL (≈ 0.754 µM) | 0.5 µg/mL (≈ 1.51 µM) |
| CCn1cc(C(=O)O)c(=O)c2ccc(-c3cc(C)nc(C)c3)cc21 [DIMETHYLROSOXACIN] | 16 µg/mL (≈ 49.6 µM) | 0.25 µg/mL (≈ 0.776 µM) | 2 µg/mL (≈ 6.2 µM) | 0.25 µg/mL (≈ 0.776 µM) | 32 µg/mL (≈ 99.3 µM) | 1 µg/mL (≈ 3.1 µM) |
| CCn1cc(C(=O)O)c(=O)c2cc(F)c(N3CCNCC3)cc21 [NORFLOXACIN] | 8 µg/mL (≈ 25.1 µM) | 0.125 µg/mL (≈ 0.391 µM) | 2 µg/mL (≈ 6.26 µM) | 2 µg/mL (≈ 6.26 µM) | 4 µg/mL (≈ 12.5 µM) | 4 µg/mL (≈ 12.5 µM) |
| CCn1cc(C(=O)O)c(=O)c2ccc(-c3ccncc3)cc21 [ROSOXACIN] | 8 µg/mL (≈ 27.2 µM) | 0.125 µg/mL (≈ 0.425 µM) | 16 µg/mL (≈ 54.4 µM) | 0.5 µg/mL (≈ 1.7 µM) | 16 µg/mL (≈ 54.4 µM) | 16 µg/mL (≈ 54.4 µM) |
| Cc1cc(-c2c(F)cc3c(=O)c(C(=O)O)cn(C4CC4)c3c2F)cc(C)n1 [WIN-57294] | 0.125 µg/mL (≈ 0.338 µM) | 0.06 µg/mL (≈ 0.162 µM) | 4 µg/mL (≈ 10.8 µM) | 0.008 µg/mL (≈ 0.0216 µM) | 0.016 µg/mL (≈ 0.0432 µM) | 0.06 µg/mL (≈ 0.162 µM) |
